Test results reported in paper PMC2903386 (The Journal of Biological Chemistry, 2010).
Non-standard residues stand in square brackets, D forms with d. Residues, ends and D or L forms follow the SMILES beside them. *: point of attachment. X1 = CC[N+]1=C(C=CC=CC=C2N(CCCCCC(=O)NCCN3C(=O)CC(*)C3=O)c3ccc(S(=O)(=O)O)cc3C2(C)C)C(C)(C)c2cc(S(=O)(=O)[O-])ccc21; Ahx = NCCCCCC(=O)O

How the values were obtained:
plasmin = plasmin (Homo sapiens, UniProt P00747); experiment: Cleavage by purified plasmin; type: in vitro ADME; conditions: 5 μM purified Cy5-labeled peptide, 50 nM plasmin, 37 °C, 2 h, 16% Tricine gel
Procedure, shortened: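 Plasmin at 50 nM was incubated with 5 μM purified Cy5-labeled test peptide at 37 °C for 2 h, run alongside 2% tumor, liver or kidney extract digests. Products were resolved on 16% Tricine acrylamide gels and detected by Cy5 fluorescence imaging.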

PyMT mammary tumors = experiment: Fluorescence imaging contrast in PyMT tumor-bearing mice; type: in vivo, mouse; conditions: PyMT mice, fluorescence imaging 6 h after injection of 10 nmol
Procedure, shortened: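 PyMT transgenic mice bearing spontaneous mammary tumors were anesthetized with ketamine 80 mg/kg plus midazolam 5 mg/kg (1:1) and weighed. They were injected via the tail vein with Cy5 peptide: free peptide 100 μl of 100 μM (10 nmol) or albumin-reactive peptide 100 μl of 30 μM (3 nmol). Maestro imaging (ex 640 ± 24 nm, em >700 nm) was done at 6 h or 48 h, comparing tumor with adjacent normal tissue.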

[1] = Cleavage of Cy5-labeled ACPPs by tumor tissue extract; type: in vitro ADME, mouse; conditions: 5 μM purified Cy5-labeled peptide, 2% tumor extract, 37 °C, 2 h, 16% Tricine gel
Procedure, shortened: (§1)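 Fresh mouse tissue was gently homogenized in PBS on ice and spun at 14,000 × g for 1 min; the supernatant was used. 5 μM purified Cy5-labeled test peptide was incubated with 2% liver or tumor extract in PBS containing ZnCl2 at 37 °C for 2 h. Cleaved and uncleaved peptide were resolved on 16% Tricine gels and imaged by fluorescence.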

[2] = Tumor standardized uptake value; type: in vivo; conditions: PyMT, mouse, iv, 10 nmol
[3] = Cleavage of Cy5-labeled ACPP by liver tissue extract; type: in vitro ADME, mouse; conditions: 5 μM purified Cy5-labeled peptide, 2% liver extract, 37 °C, 2 h, 16% Tricine gel
Procedure, shortened: as §1

Sequence of plasmin (P00747 581-810 limits assumed): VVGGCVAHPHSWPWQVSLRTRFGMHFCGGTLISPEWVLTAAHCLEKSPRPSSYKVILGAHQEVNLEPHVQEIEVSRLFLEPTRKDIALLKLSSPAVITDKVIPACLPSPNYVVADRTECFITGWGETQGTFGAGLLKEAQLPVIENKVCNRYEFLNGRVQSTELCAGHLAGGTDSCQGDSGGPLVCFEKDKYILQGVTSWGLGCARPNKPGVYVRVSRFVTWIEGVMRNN
Sequence of plasmin (P00747 97-580 partner limits assumed): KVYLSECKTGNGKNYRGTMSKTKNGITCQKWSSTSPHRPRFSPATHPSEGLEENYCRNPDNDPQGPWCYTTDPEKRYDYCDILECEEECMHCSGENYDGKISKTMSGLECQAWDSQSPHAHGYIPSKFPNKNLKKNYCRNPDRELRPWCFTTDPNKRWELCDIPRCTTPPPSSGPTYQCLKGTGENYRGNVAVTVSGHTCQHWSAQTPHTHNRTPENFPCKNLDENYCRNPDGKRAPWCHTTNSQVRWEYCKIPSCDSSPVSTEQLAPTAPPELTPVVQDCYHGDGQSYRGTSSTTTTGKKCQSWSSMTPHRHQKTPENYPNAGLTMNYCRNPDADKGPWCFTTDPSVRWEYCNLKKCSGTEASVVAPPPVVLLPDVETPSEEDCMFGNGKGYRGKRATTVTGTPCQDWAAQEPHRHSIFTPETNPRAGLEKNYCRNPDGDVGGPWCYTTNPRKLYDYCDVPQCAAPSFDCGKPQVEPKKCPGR

**Q.** With CC[N+]1=C(C=CC=CC=C2N(CCCCCC(=O)NCCN3C(=O)CC(SC[C@@H](NC(=O)[C@@H](CCCNC(=N)N)NC(=O)[C@@H](CCCNC(=N)N)NC(=O)[C@@H](CCCNC(=N)N)NC(=O)[C@@H](CCCNC(=N)N)NC(=O)[C@@H](CCCNC(=N)N)NC(=O)[C@@H](CCCNC(=N)N)NC(=O)[C@@H](CCCNC(=N)N)NC(=O)[C@@H](CCCNC(=N)N)NC(=O)[C@@H](CCCNC(=N)N)NC(=O)[C@H](CC(C)C)NC(=O)[C@H](CCCCNC(C)=O)NC(=O)[C@H](CC(C)C)NC(=O)[C@H](CCC(N)=O)NC(=O)[C@H](CC(C)C)NC(=O)[C@H](CCCNC(=N)N)NC(=O)CCCCCNC(=O)[C@@H](CCC(=O)O)NC(=O)[C@@H](CCC(=O)O)NC(=O)[C@@H](CCC(=O)O)NC(=O)[C@@H](CCC(=O)O)NC(=O)[C@@H](CCC(=O)O)NC(=O)[C@@H](CCC(=O)O)NC(=O)[C@@H](CCC(=O)O)NC(=O)[C@@H](CCC(=O)O)NC(=O)[C@H](N)CCC(=O)O)C(N)=O)C3=O)c3ccc(S(=O)(=O)O)cc3C2(C)C)C(C)(C)c2cc(S(=O)(=O)[O-])ccc21 (some centres unmarked) [RLQLK(Ac)L ACPP] (H-[dE][dE][dE][dE][dE][dE][dE][dE][dE][Ahx]RLQLK(Ac)L[dR][dR][dR][dR][dR][dR][dR][dR][dR][dC](X1)-NH2) as the molecule, how does the “cleavage by plasmin (in words)” value (plasmin) read?
**A.** not cleaved

**Q.** And the “Tumor to non-tumor contrast, free peptide” value (PyMT mammary tumors)?
**A.** less than 3 fold

**Q.** And the “cleavage by tumor extracts, comparison with parent (in words)” value [1]?
**A.** efficiently cleaved

**Q.** And the SUV at 6 h [2]?
**A.** 0.48 ± 0.04 SUV

**Q.** What about the “cleavage by liver tissue extract compared with parent RLQLKL ACPP (in words)” value [3] of the same molecule?
**A.** significantly reduced
